According to ChEMBL document CHEMBL3621064, “Fungal metabolite ophiobolin A as a promising anti-glioma agent: In vivo evaluation, structure-activity relationship and unique pyrrolylation of primary amines” (Bioorg Med Chem Lett, 2015):
Calls of active or inactive are those of the source. The rule behind the calls is not given here.

Experiments:
[1] = Antiproliferative activity against human U373 cells by MTT assay; type: functional, U-373MG ATCC; details: U373 MG
Summary of the method: (§1)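 Cell lines grown in RPMI with 10% heat-inactivated fetal calf serum, 4 mM glutamine, gentamicin, penicillin and streptomycin. Growth inhibition by colorimetric MTT assay across a five-line panel: U373 GBM, A549 NSCLC and SKMEL-28 melanoma (apoptosis-resistant), plus Hs683 oligodendroglioma and MCF-7 breast (apoptosis-sensitive).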

SK-MEL-28 = experiment: Antiproliferative activity against human SK-MEL-28 cells by MTT assay; type: functional; summary of the method: as §1
MCF7 = experiment: Antiproliferative activity against human MCF7 cells by MTT assay; type: functional; summary of the method: as §1
[2] = Antiproliferative activity against human Hs683 cells by MTT assay; type: functional; details: Hs 683; summary of the method: as §1
A549 = experiment: Antiproliferative activity against human A549 cells by MTT assay; type: functional; summary of the method: as §1
[3] = Growth inhibition of human NCI60 cells; type: functional
U-251 [4] = experiment: Antitumor activity against luciferase expressing human U251 cells xenografted in mouse assessed as inhibition of tumor growth at 10 mg/kg, ip dosed as 3 doses per week for 21 days; type: functional, organism-based
Summary of the method: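 Orthotopic U251-luciferase human GBM tumors in mice; 10 mg/kg IP 3x weekly for 21 days versus 0.9% saline vehicle; relative tumor growth followed by temporal bioluminescence imaging.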

U-251 [5] = experiment: Antitumor activity against luciferase expressing human U251 cells xenografted in mouse assessed as increase in mouse survival at 10 mg/kg, ip dosed as 3 doses per week for 21 days; type: functional, organism-based
Summary of the method: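 Orthotopic mouse GBM model inoculated with 1×10^6 U251-LUC cells; 10 mg/kg IP 3x per week for 21 days, 0.9% saline vehicle control; mice without signs of GBM sacrificed on day 100 after inoculation and counted as long-term survivors; survival monitored.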

Brain = experiment: Drug level in brain tumor of luciferase expressing human U251 cells xenografted mouse dosed intravenously and measured after 15 mins; type: ADME, organism-based, U-251; details: in vivo, iv, 0.25 h
Summary of the method: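 Single intravenous injection into lateral tail vein of a mouse bearing a brain tumor; brain tumor extract taken 15 min post administration and analysed for intact compound.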

SMILES	GI50 [1] [µM]	GI50 (SK-MEL-28) [µM]	GI50 (MCF7) [µM]	GI50 [2] [µM]	GI50 (A549) [µM]	GI50 [3] [µM]	TGI (U-251 [4])	Activity (U-251 [5])	Drug uptake (Brain)
CO[C@H]1O[C@@]2(OC)C[C@@](C)(O)[C@H]3C[C@@]4(C)CC[C@@]5(O[C@@H](C=C(C)C)C[C@@H]5C)[C@@H]4C/C=C/1[C@H]32	0.4	0.3	0.4	0.4	0.3	–	–	–	–
CCOC1O[C@@]2(OCC)C[C@@](C)(O)[C@H]3C[C@@]4(C)CC[C@@]5(O[C@@H](C=C(C)C)C[C@@H]5C)[C@@H]4C/C=C/1[C@H]32 (mixture of isomers)	0.4	0.1	0.2	0.2	0.3	–	–	–	–
CC(=O)O[C@]1(C)Cc2occ3c2[C@@H]1C[C@@]1(C)CC[C@@]2(O[C@@H](C=C(C)C)C[C@@H]2C)[C@@H]1/C=C\3	8	6	13	11	6	–	–	–	–
CCCO[C@H]1O[C@@]2(OCCC)C[C@@](C)(O)[C@H]3C[C@@]4(C)CC[C@@]5(O[C@@H](C=C(C)C)C[C@@H]5C)[C@@H]4C/C=C/1[C@H]32	0.4	0.2	0.2	0.2	0.3	–	–	–	–
CC(=O)N[C@@H](CCCCn1cc2c3c1C[C@@](C)(O)[C@H]3C[C@@]1(C)CC[C@@]3(O[C@@H](C=C(C)C)C[C@@H]3C)[C@@H]1/C=C\2)C(=O)O	> 100	> 100	> 100	> 100	> 100	–	–	–	–
CC(C)=C[C@H]1C[C@H](C)[C@]2(CC[C@]3(C)C[C@H]4c5c(cn(Cc6ccccc6)c5C[C@@]4(C)O)/C=C\[C@H]32)O1	69	58	40	46	51	–	–	–	–
CC(=O)N[C@@H](CCCC/N=C/C1=C/C[C@@H]2[C@](C)(CC[C@@]23O[C@@H](C=C(C)C)C[C@@H]3C)C[C@H]2[C@@H]1C(=O)C[C@@]2(C)O)C(=O)O	4	3	4	3	3	–	–	–	–
CC(C)=C[C@H]1C[C@H](C)[C@]2(CC[C@]3(C)C[C@H]4[C@H](C(=O)C[C@@]4(C)O)C(/C=C/C#N)=C\C[C@H]32)O1	27	28	26	22	27	–	–	–	–
CCOC(C)(C)[C@@H](Br)[C@H]1C[C@H](C)[C@]2(CC[C@]3(C)C[C@H]4[C@H](C(=O)C[C@@]4(C)O)/C(C=O)=C\C[C@H]32)O1	1.2	0.6	1.2	0.9	0.9	–	–	–	–
C#CCCCOC(=O)/C=C/C1=C/C[C@@H]2[C@](C)(CC[C@@]23O[C@@H](C=C(C)C)C[C@@H]3C)C[C@H]2[C@@H]1C(=O)C[C@@]2(C)O	20	23	12	12	15	–	–	–	–
CC(C)=C[C@H]1C[C@H](C)[C@]2(CC[C@]3(C)C[C@H]4c5c(cn(CCCCCCn6cc7c8c6C[C@@](C)(O)[C@H]8C[C@@]6(C)CC[C@@]8(O[C@@H](C=C(C)C)C[C@@H]8C)[C@@H]6/C=C\7)c5C[C@@]4(C)O)/C=C\[C@H]32)O1	30	24	14	25	26	–	–	–	–
C[C@H]1C[C@H](C2OC2(C)C)O[C@@]12CC[C@]1(C)C[C@H]3[C@H](C(=O)C[C@@]3(C)O)/C(C=O)=C\C[C@H]12 (mixture of isomers)	0.6	0.4	0.6	0.4	0.6	–	–	–	–
CC(C)=C[C@H]1C[C@H](C)[C@]2(CC[C@]3(C)C[C@H]4[C@H](C(=O)C[C@@]4(C)O)/C(C=O)=C\C[C@H]32)O1 [OPHIOBOLIN A]	0.06	0.05	0.06	0.02	0.1	0.07	Active	Active	Active
CC(C)=C[C@H]1C[C@H](C)[C@]2(CC[C@]3(C)C[C@@H]4C(C)=CC(=O)[C@H]4/C(C=O)=C\C[C@H]32)O1 [3-ANHYDRO-6-EPI-OPHIOBOLIN A]	18	8	10	8	9	–	–	–	–
CC(C)=C[C@H]1C[C@H](C)[C@]2(CC[C@]3(C)C[C@H]4c5c(cnnc5C[C@@]4(C)O)CC[C@H]32)O1	30	29	27	29	34	–	–	–	–
CC(C)=C[C@H]1C[C@H](C)[C@]2(CC[C@]3(C)C[C@H]4c5c(cn(CCc6ccc(O)cc6)c5C[C@@]4(C)O)/C=C\[C@H]32)O1	54	33	23	33	35	–	–	–	–
COC(=O)/C=C/C1=C/C[C@@H]2[C@](C)(CC[C@@]23O[C@@H](C=C(C)C)C[C@@H]3C)C[C@H]2[C@@H]1C(=O)C[C@@]2(C)O	86	86	43	59	59	–	–	–	–
C#CCOC(C)(C)[C@@H](Br)[C@H]1C[C@H](C)[C@]2(CC[C@]3(C)C[C@H]4[C@H](C(=O)C[C@@]4(C)O)/C(C=O)=C\C[C@H]32)O1	1.4	0.6	0.8	0.6	0.8	–	–	–	–
C[C@H]1C[C@H]([C@H](Br)C(C)(C)OCc2cn(Cc3ccccc3)nn2)O[C@@]12CC[C@]1(C)C[C@H]3[C@H](C(=O)C[C@@]3(C)O)/C(C=O)=C\C[C@H]12	3.4	1	1.2	0.8	1.2	–	–	–	–
C#CCCCCOC(C)(C)[C@@H](Br)[C@H]1C[C@H](C)[C@]2(CC[C@]3(C)C[C@H]4[C@H](C(=O)C[C@@]4(C)O)/C(C=O)=C\C[C@H]32)O1	2.2	0.6	1.4	0.8	1	–	–	–	–
